5 compounds from ChEMBL document CHEMBL1128545, “Effect of a chiral 4-alkyl substituent in hallucinogenic amphetamines” (J Med Chem, 1995) can be followed below.

Test [1] has as its system Rattus norvegicus. The test is described as follows: Percentage of rats selecting the drug lever (% SDL) for dose 6.96(umol/kg). The format is functional. In short, it runs like this: (§1)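 Drugs are given ip in saline. Test sessions run under extinction and end at 50 presses on one lever. Rats must hold 85% accuracy on training days. The read-out is the percentage of rats choosing the drug lever at each dose.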

Test [2] deals with Rattus norvegicus. The test is described as follows: Percentage of rats selecting the drug lever (% SDL) for dose 1.74(umol/kg). Type of test: functional. The essentials:
as §1

The species named for test [3] is Rattus norvegicus. Description: Potency against LSD trained rat, activity is expressed as ED50. The format is functional.
In test [4] the test system is Rattus norvegicus. Description: Percentage of rats selecting the drug lever (% SDL) for dose 13.91(umol/kg). Type of test: functional. The essentials:
as §1

The subject of test [5] is Rattus norvegicus. Description: Percentage of rats selecting the drug lever (% SDL) for dose 3.48 (umol/kg). The format is functional. In short, it runs like this: as §1
The subject of test [6] is Rattus norvegicus. Description: Percentage of rats selecting the drug lever (% SDL) for dose 0.77(umol/kg). The format is functional. The essentials: as §1
Test [7] can be described thus: Hill coefficient of the compound. The essentials:
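Rat frontal cortex (male Sprague–Dawley) homogenized in 0.32 M sucrose, preincubated twice 10 min at 37 °C; assay in 50 mM Tris HCl pH 7.4 with EDTA, ascorbate, 10 mM MgCl2, 10 µM pargyline, 200–400 µg protein. Displacement of 0.25 nM [125I]-(R)-DOI, 15 min at 37 °C, GF/C filtration, γ-counting. Triplicates, 3–4 experiments; parameters fitted by EBDA/LIGAND.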

For test [8], the system named is Rattus norvegicus. Description: Percentage of rats selecting the drug lever (% SDL) for dose 1.02(umol/kg). The format is functional. The essentials: as §1
Test [9] has as its system Rattus norvegicus. Description: Percentage of rats selecting the drug lever (% SDL) for dose 2.04(umol/kg). The format is functional. The essentials: as §1
The test system of test [10] is Rattus norvegicus. Description: Percentage of rats selecting the drug lever (% SDL) for dose 0.51(umol/kg). The format is functional. In short, it runs like this:
as §1

In test [11] the target is Serotonin 2 (5-HT2) receptor (Rattus norvegicus, UniProt P30994+P08909+P14842). Description: Binding affinity against 5-hydroxytryptamine 2 receptor from rat frontal cortex using [125]-(R)-DOI as radioligand. Type of test: tissue-based. The essentials: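 Rat frontal cortex (male Sprague–Dawley) homogenized in 0.32 M sucrose, preincubated twice 10 min at 37 °C; assay in 50 mM Tris HCl pH 7.4 with EDTA, ascorbate, 10 mM MgCl2, 10 µM pargyline, 200–400 µg protein. Triplicates, 3–4 experiments; parameters fitted by EBDA/LIGAND.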

Test [12] relates to Rattus norvegicus. The test is described as follows: Percentage of rats selecting the drug lever (% SDL) for dose 0.87(umol/kg). Type of test: functional. In short, it runs like this: as §1
Test [13] relates to Rattus norvegicus. Description: Percentage of rats selecting the drug lever (% SDL) for dose 3.48(umol/kg). The format is functional. In short, it runs like this:
as §1

The subject of test [14] is Rattus norvegicus. The test is described as follows: Percentage of rats selecting the drug lever (% SDL) for dose 5.22(umol/kg). Type of test: functional. In short, it runs like this:
as §1

Test [15] has as its system Rattus norvegicus. The test is described as follows: Percentage of rats selecting the drug lever (% SDL) for dose 0.024(umol/kg). Type of test: functional. The essentials:
as §1

For test [16], the system named is Rattus norvegicus. Description: Percentage of rats selecting the drug lever (% SDL) for dose 0.093(umol/kg). Type of test: functional. The essentials: as §1
In test [17] the test system is Rattus norvegicus. Description: Percentage of rats selecting the drug lever (% SDL) for dose 0.012 (umol/kg). The format is functional. In short, it runs like this: as §1
Test [18] concerns Rattus norvegicus. The test is described as follows: Percentage of rats selecting the drug lever (% SDL) for dose 0.186 (umol/kg). Type of test: functional. In short, it runs like this: as §1
Test [19] has as its system Rattus norvegicus. Description: Percentage of rats selecting the drug lever (% SDL) for dose 0.047(umol/kg). The format is functional. The essentials:
as §1

Turning to `CCC(C)c1cc(OC)c(CC(C)N)cc1OC` (stereo not drawn), the SDL was 70% with Rattus norvegicus [1], 18% in the test on Rattus norvegicus [2], 90% in the test on Rattus norvegicus [4] and 60% in the test on Rattus norvegicus [5]. The ED50 in the test filed under Rattus norvegicus [3] amounted to 3.69 µmol/kg.

Regarding `COc1cc(CC(C)N)c(OC)cc1C` (stereo not drawn) [DOM], the SDL in the test on Rattus norvegicus [6] came to 67%; in the test on Rattus norvegicus [8], 67%; in the test on Rattus norvegicus [9] it was 100%; in the test with Rattus norvegicus [10] it was 13%. Besides, the Hill coefficient in [7] was 0.89. Besides, it took a dose of 0.61 µmol/kg to reach the 50% effect level in the test filed under Rattus norvegicus [3] (ED50).

With `CC[C@H](C)c1cc(OC)c(CC(C)N)cc1OC` (stereo partly drawn), in test [11], the Ki was 7.87 nM. Further, the Hill coefficient in test [7] amounted to 1.06. The ED50 in the test listed under Rattus norvegicus [3] was determined as 4.76 µmol/kg.

As to `CC[C@@H](C)c1cc(OC)c(CC(C)N)cc1OC` (stereo partly drawn), the SDL in the test with Rattus norvegicus [12] worked out at 0%; in the test with Rattus norvegicus [13], 50%; in the test with Rattus norvegicus [2] it was 25%; with Rattus norvegicus [14], 80%. Also, in test [11], the Ki worked out at 7.84 nM. In addition, in [7], the Hill coefficient came out at 1. Moreover, the ED50 in the test listed under Rattus norvegicus [3] was 3.08 µmol/kg.

Regarding `CCN(CC)C(=O)[C@@H]1C=C2c3cccc4[nH]cc(c34)C[C@H]2N(C)C1` [LYSERGIDE], the SDL in the test with Rattus norvegicus [15] is on record as 13%; in the test on Rattus norvegicus [16], 89%; in the test with Rattus norvegicus [17] it was 13%; with Rattus norvegicus [18] it was 100%; in the test with Rattus norvegicus [19], 38%. For the same compound, the Hill coefficient in test [7] turned out to be 1.18. In the test filed under Rattus norvegicus [3], this compound registered an ED50 of 0.02 µmol/kg.

The ED50 is the midpoint of the dose-response relation. Higher therefore signals weaker potency. Broadly, the Hill coefficient is a measure of the steepness of the concentration-response curve. A word on the Ki: it is the equilibrium dissociation constant of an inhibitor or competing ligand from its target. Lower therefore signals higher affinity.
